Data on 17 compounds can be found in ChEMBL document CHEMBL1122226, “6-Aryl-4,5-dihydro-3(2H)-pyridazinones. A new class of compounds with platelet aggregation inhibiting and hypotensive activities” (J Med Chem, 1983).

The species entered for assay [1] is Homo sapiens. The experiment in a line: In vitro inhibition of ADP-induced human platelet aggregation. Format: functional. The essentials: (§1)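 Human venous blood citrated with 10% v/v sodium citrate (3.8%); platelet-rich plasma spun at 300g, 10 min, 4 °C, used within 2 h. Compound in Me2SO (1% final) preincubated 10 min at room temperature; aggregation triggered by collagen 0.02 mg/mL final or ADP 0.85 μg/mL final; maximum rate read in Born aggregometer. EC50 from log dose–effect regression with 95% confidence limits.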

The species entered for assay [2] is Homo sapiens. The experiment in a line: Relative activity (compared to acetylsalicylic acid) for in vitro inhibition of collagen-induced human platelet aggregation. It is filed as functional.
Assay [3] deals with Rattus norvegicus. The experiment in a line: In vitro hypotensive activity in anesthetized rats after intraperitoneal administration. It is filed as functional. As to conditions: ip, in the assay text read “In vivo” for “In vitro”. The essentials: (§2)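 Male Sprague-Dawley rats, 230-280 g, urethane-anesthetized (ip); carotid arterial pressure recorded continuously by pressure transducer. Compounds given ip at 2 mL/kg. ED20, dose lowering mean carotid pressure by 20%, from log dose–effect regression; dihydralazine as reference.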

For assay [4], the system named is Rattus norvegicus. In words: Ex vivo inhibition of collagen-induced rat platelet aggregation after peroral administration. It is filed as functional. As to conditions: po. The essentials:
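Male Sprague-Dawley rats, 200-250 g, dosed orally, three rats per dose. Blood drawn by heart puncture under ether 1 h post-dose; platelet-rich plasma prepared by centrifugation; aggregation induced with collagen 0.02 mg/mL final, maximum rate read in Born aggregometer.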

Assay [5] in a line: In vitro inhibition of collagen induced aggregation of human plateles and the ratio of ED33 to EC50 was reported. It is filed as functional. The essentials: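 Ratio of oral ED33 (male Sprague-Dawley rats, 3 per dose, blood taken 1 h post-dose, collagen-triggered aggregation) to in vitro EC50 (human citrated platelet-rich plasma, 10 min room-temperature preincubation in 1% Me2SO, collagen 0.02 mg/mL final, regression-derived).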

Assay [6] has as its system Rattus norvegicus. The experiment in a line: Activity relative to dihydralazine for in vitro hypotensive activity in anesthetized rats. Format: functional. The settings on record: in the assay text read “in vivo” for “in vitro”. The essentials: as §2
For assay [7], the species on record is Rattus norvegicus. The experiment in a line: Relative activity in rats based on acetylsalicylic acid. It is filed as functional.
The species named for assay [8] is Homo sapiens. The experiment in a line: In vitro inhibition of collagen-induced human platelet aggregation. It is filed as functional, organism-based. The essentials: as §1

Molecules are shown by their SMILES. ≈ marks a conversion by molar mass, not a printed value.

For `CC1CC(=O)NN=C1c1ccc(NC(=O)CCCl)cc1` (configuration not stated), the EC50 in the assay listed under Homo sapiens [1] (Homo sapiens, read-out: EC50) is 0.16 µg/mL (≈ 0.545 µM). In addition, the Relative activity in the assay listed under Homo sapiens [2] was 1647; in the assay with Rattus norvegicus [6] it was 7.68; in the assay listed under Rattus norvegicus [7], 4.9. In the assay on Rattus norvegicus [3], the ED20 came out at 0.044 mg/kg. In addition, the ED33 with Rattus norvegicus [4] amounted to 47.5 mg/kg. Further, the Ratio in assay [5] was determined as 158.
In the case of `CCN(CC)CC(=O)Nc1ccc(C2=NNC(=O)CC2)cc1.Cl`, the concentration for a half-maximal effect (EC50) in the assay filed under Homo sapiens [1] (Homo sapiens, read-out: EC50) was about 10 µg/mL; in the assay filed under Homo sapiens [8] (Homo sapiens, read-out: EC50), about 10 µg/mL. Moreover, the Relative activity in the assay filed under Homo sapiens [2] is about 49; in the assay on Rattus norvegicus [6] it was under 0.34. The ED20 with Rattus norvegicus [3] is over 1 mg/kg.
Turning to `CCCNCC(=O)Nc1ccc(C2=NNC(=O)CC2)cc1.Cl`, the EC50 was about 46.4 µg/mL in the assay listed under Homo sapiens [1] (Homo sapiens, read-out: EC50) and about 10 µg/mL in the assay listed under Homo sapiens [8] (Homo sapiens, read-out: EC50). Besides, the Relative activity was about 49 in the assay filed under Homo sapiens [2] and under 0.34 in the assay on Rattus norvegicus [6]. This compound returned an ED20 in the assay with Rattus norvegicus [3] of over 1 mg/kg.
Take `CCCC(=O)Nc1ccc(C2=NNC(=O)CC2)cc1`: the EC50 in the assay listed under Homo sapiens [1] (Homo sapiens, read-out: EC50) turned out to be 1.44 µg/mL (≈ 5.55 µM); in the assay filed under Homo sapiens [8] (Homo sapiens, read-out: EC50) it was 1.45 µg/mL (≈ 5.59 µM). Also, the Relative activity in the assay listed under Homo sapiens [2] is on record as 341; with Rattus norvegicus [6], 0.74. Also, the ED20 with Rattus norvegicus [3] turned out to be 0.46 mg/kg.
On to `CC(=O)Nc1ccc(C2=NNC(=O)C(C)C2)cc1` (configuration not stated), for which the EC50 in the assay listed under Homo sapiens [1] (Homo sapiens, read-out: EC50) was 46.4 µg/mL (≈ 189 µM); in the assay listed under Homo sapiens [8] (Homo sapiens, read-out: EC50) it was 46.4 µg/mL (≈ 189 µM). For the same compound, the Relative activity is 11 in the assay filed under Homo sapiens [2] and under 0.34 with Rattus norvegicus [6]. Moreover, the ED20 in the assay on Rattus norvegicus [3] was over 1 mg/kg.
Take `CCC(Br)C(=O)Nc1ccc(C2=NNC(=O)CC2C)cc1` (configuration not stated): in the assay listed under Homo sapiens [1] (Homo sapiens, read-out: EC50), the EC50 came out at 0.052 µg/mL (≈ 0.148 µM). In the assay on Rattus norvegicus [3], this compound had an ED20 of 1.49 mg/kg. This compound also had an ED33 in the assay on Rattus norvegicus [4] of 2.58 mg/kg. In addition, the Ratio in assay [5] stood at 9.6. In addition, the Relative activity came to 0.23 in the assay on Rattus norvegicus [6] and 90.3 in the assay listed under Rattus norvegicus [7].
On to `CCCCC(=O)Nc1ccc(C2=NNC(=O)CC2)cc1`, for which the EC50 in the assay listed under Homo sapiens [1] (Homo sapiens, read-out: EC50) came out at 2.64 µg/mL (≈ 9.66 µM); in the assay filed under Homo sapiens [8] (Homo sapiens, read-out: EC50), 3.34 µg/mL (≈ 12.2 µM). In addition, the Relative activity in the assay filed under Homo sapiens [2] worked out at 148; with Rattus norvegicus [6] it was 0.34. Moreover, the ED20 in the assay with Rattus norvegicus [3] came to 1 mg/kg.
Taken in the same sequence, the figures for `CCC(C)NCC(=O)Nc1ccc(C2=NNC(=O)CC2)cc1.Cl` (configuration not stated) were about 21.5 µg/mL, about 21.5 µg/mL, about 23, under 0.34 and over 1 mg/kg.
The like results for `CC(=O)Nc1ccc(C2=NN(C)C(=O)CC2)cc1` were, in that order, over 46.4 µg/mL, over 46.4 µg/mL, under 11, 0.34 and 1 mg/kg.
The like results for `CC(Cl)CC(=O)Nc1ccc(C2=NNC(=O)CC2C)cc1` (configuration not stated) were, in that order, 4.78 µg/mL (≈ 15.5 µM), 3.29 µg/mL (≈ 10.7 µM), 150, 1.81 and 0.187 mg/kg.
Regarding `O=C1CCC(c2ccc(NC(=O)CN3CCOCC3)cc2)=NN1`, the concentration for a half-maximal effect (EC50) was about 46.4 µg/mL (≈ 147 µM) in the assay filed under Homo sapiens [1] (Homo sapiens, read-out: EC50) and about 21.5 µg/mL (≈ 68 µM) in the assay filed under Homo sapiens [8] (Homo sapiens, read-out: EC50). Besides, the Relative activity in the assay filed under Homo sapiens [2] is about 23; in the assay with Rattus norvegicus [6], under 0.34. The ED20 in the assay with Rattus norvegicus [3] is over 1 mg/kg.
Taken in the same sequence, the figures for `CC(C)NCC(=O)Nc1ccc(C2=NNC(=O)CC2)cc1.Cl` were about 46.4 µg/mL, about 21.5 µg/mL, about 23, under 0.34 and over 1 mg/kg.
For the compound `CC1CC(=O)NN=C1c1ccc(NC(=O)CCCCl)cc1` (configuration not stated), the EC50 is 1.63 µg/mL (≈ 5.3 µM) in the assay listed under Homo sapiens [1] (Homo sapiens, read-out: EC50) and 1.66 µg/mL (≈ 5.39 µM) in the assay listed under Homo sapiens [8] (Homo sapiens, read-out: EC50). This compound yielded a Relative activity in the assay filed under Homo sapiens [2] of 298. Moreover, the ED20 with Rattus norvegicus [3] turned out to be 0.32 mg/kg.
As for `CC(=O)Nc1cccc(C2=NNC(=O)CC2)c1`, the EC50 in the assay listed under Homo sapiens [1] (Homo sapiens, read-out: EC50) was over 46.4 µg/mL; in the assay listed under Homo sapiens [8] (Homo sapiens, read-out: EC50) it was over 46.4 µg/mL. Besides, the Relative activity is listed as under 11 in the assay listed under Homo sapiens [2] and under 0.34 in the assay with Rattus norvegicus [6]. This compound came in with an ED20 in the assay with Rattus norvegicus [3] of over 1 mg/kg.
Turning to `N/N=c1\[nH][nH]/c(=N\N)c2ccccc12` [DIHYDRALAZINE], the results for the EC50 in the assay filed under Homo sapiens [1] and in the assay listed under Homo sapiens [8] were 310 µg/mL (≈ 1630 µM) and 149 µg/mL (≈ 783 µM), respectively. The Relative activity in the assay listed under Homo sapiens [2] came to 3; in the assay with Rattus norvegicus [6] it was 1. The ED20 in the assay with Rattus norvegicus [3] was 0.34 mg/kg.
Take `CC1CC(c2ccc(N)cc2)=NNC1=O` (configuration not stated): the EC50 in the assay filed under Homo sapiens [1] (Homo sapiens, read-out: EC50) came out at 43.8 µg/mL (≈ 216 µM); in the assay filed under Homo sapiens [8] (Homo sapiens, read-out: EC50), 46.9 µg/mL (≈ 231 µM). The Relative activity in the assay listed under Homo sapiens [2] was 11; in the assay on Rattus norvegicus [6] it was under 0.34. In the assay on Rattus norvegicus [3], the ED20 was over 1 mg/kg.
The like results for `CN1N=C(c2ccc(N)cc2)CCC1=O` were, in that order, over 46.4 µg/mL, over 46.4 µg/mL, under 11, under 0.34 and over 1 mg/kg.
